Reference: ChEMBL document CHEMBL2069223, “Near-infrared fluorescent divalent RGD ligand for integrin αvβ₃-targeted optical imaging” (Bioorg Med Chem Lett, 2012)
pIC50, pKi: −log10 of the molar value. Active and inactive are the calls of the source. The rule behind the calls is not given here.

What was measured:
Integrin alpha-V/beta-3 [1] = biological target: T1, Integrin alpha-V/beta-3 (Homo sapiens, UniProt P05106+P06756); assay: Binding affinity to integrin alphavbeta3 in human A549 cells assessed as cellular uptake after 6 hrs by NIR Fluorescence microscopy analysis; assay type: cell-based
How it was run: (§1)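 Integrin αvβ3-positive A549 cells were incubated with the NIR fluorescent probes. Cellular binding and uptake were then imaged by NIR fluorescence microscopy at separate incubation time points.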

Integrin alpha-V/beta-3 [2] = biological target: T1, Integrin alpha-V/beta-3; assay: Binding affinity to integrin alphavbeta3 in human A549 cells assessed as cellular uptake after 1 hr by NIR Fluorescence microscopy analysis; assay type: cell-based; how it was run: as §1
Mus musculus [3] = assay: Biodistribution in tumor of nude mouse xenografted with human A549 cells expressing integrin alphavbeta3 at 60 uM, iv after 24 hrs by NIR Fluorescence image analysis; assay type: ADME, organism-based, Neoplasm; details: in vivo
How it was run: (§2)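 Nude mice bearing A549 xenografts (5–7 mm diameter) received 100 µL of 60 µM probe by tail-vein injection. Animals were euthanized at 24 h post-injection. Excised organs were imaged ex vivo for NIR fluorescence (excitation 780 nm, emission 830 nm), and organ fluorescence intensity was measured.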

Kidney [4] = assay: Biodistribution in kidney of nude mouse xenografted with human A549 cells expressing integrin alphavbeta3 at 60 uM, iv after 24 hrs by NIR Fluorescence image analysis; assay type: ADME, organism-based; details: in vivo; how it was run: as §2
Zone of skin = assay: Biodistribution in skin of nude mouse xenografted with human A549 cells expressing integrin alphavbeta3 at 60 uM, iv after 24 hrs by NIR Fluorescence image analysis; assay type: ADME, organism-based; details: in vivo; how it was run: as §2
Integrin alpha-V/beta-3 [5] = biological target: T1, Integrin alpha-V/beta-3; assay: Displacement of [125I]-c(RGDyK) from human integrin alphavbeta3 after 16 hrs by scintillation counting; assay type: protein-complex assay
Target sequence in this assay (P05106 27-788 limits assumed): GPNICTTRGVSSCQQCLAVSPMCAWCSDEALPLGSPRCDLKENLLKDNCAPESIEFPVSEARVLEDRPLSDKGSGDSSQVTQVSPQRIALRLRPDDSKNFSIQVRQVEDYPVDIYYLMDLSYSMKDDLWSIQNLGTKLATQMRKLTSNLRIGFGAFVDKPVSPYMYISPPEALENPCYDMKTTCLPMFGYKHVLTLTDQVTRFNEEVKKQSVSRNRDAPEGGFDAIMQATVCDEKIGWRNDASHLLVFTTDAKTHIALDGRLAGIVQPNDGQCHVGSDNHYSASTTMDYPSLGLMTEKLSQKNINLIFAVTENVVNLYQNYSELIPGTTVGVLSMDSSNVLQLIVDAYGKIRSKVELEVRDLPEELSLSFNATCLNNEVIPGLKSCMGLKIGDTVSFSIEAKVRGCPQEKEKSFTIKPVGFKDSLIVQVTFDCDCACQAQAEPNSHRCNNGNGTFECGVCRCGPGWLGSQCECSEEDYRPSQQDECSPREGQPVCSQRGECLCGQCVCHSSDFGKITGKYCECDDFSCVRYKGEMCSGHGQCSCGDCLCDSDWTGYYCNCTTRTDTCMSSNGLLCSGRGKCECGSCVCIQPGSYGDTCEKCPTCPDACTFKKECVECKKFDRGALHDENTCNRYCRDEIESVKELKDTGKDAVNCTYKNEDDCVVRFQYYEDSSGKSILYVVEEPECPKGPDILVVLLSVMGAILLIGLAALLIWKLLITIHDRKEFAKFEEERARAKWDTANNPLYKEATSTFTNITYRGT
Target sequence in this assay (P06756 31-889 limits assumed): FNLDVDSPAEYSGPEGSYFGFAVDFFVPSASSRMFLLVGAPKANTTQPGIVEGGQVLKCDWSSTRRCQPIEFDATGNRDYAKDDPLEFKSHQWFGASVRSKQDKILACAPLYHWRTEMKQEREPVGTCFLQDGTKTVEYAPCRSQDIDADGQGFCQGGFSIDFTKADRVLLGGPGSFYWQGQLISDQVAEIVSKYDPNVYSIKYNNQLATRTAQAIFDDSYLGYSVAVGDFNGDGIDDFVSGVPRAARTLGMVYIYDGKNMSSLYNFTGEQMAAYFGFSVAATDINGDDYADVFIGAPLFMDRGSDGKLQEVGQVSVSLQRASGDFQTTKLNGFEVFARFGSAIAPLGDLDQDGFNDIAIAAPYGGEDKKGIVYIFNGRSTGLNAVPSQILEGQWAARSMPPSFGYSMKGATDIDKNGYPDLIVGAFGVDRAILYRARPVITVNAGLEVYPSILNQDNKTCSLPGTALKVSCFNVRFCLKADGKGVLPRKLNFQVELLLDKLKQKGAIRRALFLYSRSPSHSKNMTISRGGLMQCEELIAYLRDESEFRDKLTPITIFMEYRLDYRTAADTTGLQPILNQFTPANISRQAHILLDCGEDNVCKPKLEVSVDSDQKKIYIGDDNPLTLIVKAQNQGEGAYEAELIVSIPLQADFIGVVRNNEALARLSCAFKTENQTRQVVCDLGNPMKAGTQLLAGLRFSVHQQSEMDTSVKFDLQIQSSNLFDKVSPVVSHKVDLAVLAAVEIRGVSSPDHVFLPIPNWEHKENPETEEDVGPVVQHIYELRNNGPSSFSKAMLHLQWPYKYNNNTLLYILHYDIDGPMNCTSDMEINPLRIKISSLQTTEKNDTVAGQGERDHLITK
Target sequence in this assay (P06756 891-1048 limits assumed): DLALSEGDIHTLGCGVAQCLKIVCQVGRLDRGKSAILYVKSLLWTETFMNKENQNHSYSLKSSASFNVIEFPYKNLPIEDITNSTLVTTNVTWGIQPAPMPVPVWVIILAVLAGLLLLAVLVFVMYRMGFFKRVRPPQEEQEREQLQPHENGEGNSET

Integrin alpha-V/beta-3 [6] = biological target: T1, Integrin alpha-V/beta-3; assay: Binding affinity to integrin alphavbeta3 in human A549 cells assessed as cellular uptake in mitochondria measured by co-localization with mitotracker orange CM-TMRos after 16 hrs by two-dimensional confocal image analysis; assay type: cell-based
How it was run: (§3)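 A549 cells incubated with probe for 16 h. Confocal imaging with excitation at 488, 633 and 755 nm, scanning a field at 2 µs per pixel. Images overlay a nuclear stain, a mitochondrial stain and cypate fluorescence, and subcellular localization is judged from this co-localization.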

Liver [7] = assay: Biodistribution in liver of nude mouse xenografted with human A549 cells expressing integrin alphavbeta3 at 60 uM, iv after 4 hrs by NIR Fluorescence image analysis; assay type: ADME, organism-based; details: in vivo
How it was run: (§4)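 Nude mice bearing A549 xenografts (5–7 mm diameter) received 100 µL of 60 µM probe by tail-vein injection. Noninvasive whole-body NIR fluorescence imaging (excitation 780 nm, emission 830 nm) was done at 1, 4 and 24 h post-injection, and tissue fluorescence intensity was measured from the images.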

Muscle tissue = assay: Biodistribution in muscle of nude mouse xenografted with human A549 cells expressing integrin alphavbeta3 at 60 uM, iv after 24 hrs by NIR Fluorescence image analysis; assay type: ADME, organism-based; details: in vivo; how it was run: as §2
Brain = assay: Biodistribution in brain of nude mouse xenografted with human A549 cells expressing integrin alphavbeta3 at 60 uM, iv after 24 hrs by NIR Fluorescence image analysis; assay type: ADME, organism-based; details: in vivo; how it was run: as §2
Liver [8] = assay: Biodistribution in liver of nude mouse xenografted with human A549 cells expressing integrin alphavbeta3 at 60 uM, iv after 24 hrs by NIR Fluorescence image analysis; assay type: ADME, organism-based; details: in vivo; how it was run: as §2
Blood = assay: Biodistribution in blood of nude mouse xenografted with human A549 cells expressing integrin alphavbeta3 at 60 uM, iv after 24 hrs by NIR Fluorescence image analysis; assay type: ADME, organism-based; details: in vivo; how it was run: as §2
Kidney [9] = assay: Biodistribution in kidney of nude mouse xenografted with human A549 cells expressing integrin alphavbeta3 at 60 uM, iv after 4 hrs by NIR Fluorescence image analysis; assay type: ADME, organism-based; details: in vivo; how it was run: as §4
Mus musculus [10] = assay: Biodistribution in tumor of nude mouse xenografted with human A549 cells expressing integrin alphavbeta3 at 60 uM, iv after 4 hrs by NIR Fluorescence image analysis; assay type: ADME, organism-based, Neoplasm; details: in vivo; how it was run: as §4
Spleen = assay: Biodistribution in spleen of nude mouse xenografted with human A549 cells expressing integrin alphavbeta3 at 60 uM, iv after 24 hrs by NIR Fluorescence image analysis; assay type: ADME, organism-based; details: in vivo; how it was run: as §2
Integrin alpha-V/beta-3 [11] = biological target: T1, Integrin alpha-V/beta-3; assay: Binding affinity to integrin alphavbeta3 in human A549 cells assessed as cellular uptake in nucleus measured by co-localization with DRAQ5 after 16 hrs by two-dimensional confocal image analysis; assay type: cell-based; how it was run: as §3
Heart = assay: Biodistribution in heart of nude mouse xenografted with human A549 cells expressing integrin alphavbeta3 at 60 uM, iv after 24 hrs by NIR Fluorescence image analysis; assay type: ADME, organism-based; details: in vivo; how it was run: as §2
Mus musculus [12] = assay: Biodistribution in adrenal of nude mouse xenografted with human A549 cells expressing integrin alphavbeta3 at 60 uM, iv after 24 hrs by NIR Fluorescence image analysis; assay type: ADME, organism-based, Adrenal tissue; details: in vivo; how it was run: as §2
Pancreas = assay: Biodistribution in pancreas of nude mouse xenografted with human A549 cells expressing integrin alphavbeta3 at 60 uM, iv after 24 hrs by NIR Fluorescence image analysis; assay type: ADME, organism-based; details: in vivo; how it was run: as §2

Activity (Integrin alpha-V/beta-3 [1])	Activity (Integrin alpha-V/beta-3 [2])	SMILES	Drug uptake (Mus musculus [3])	Drug uptake (Kidney [4])	Drug uptake (Zone of skin)	pIC50 (Integrin alpha-V/beta-3 [5])	pKi (Integrin alpha-V/beta-3 [5])	Activity (Integrin alpha-V/beta-3 [6])	Drug uptake (Liver [7])	Drug uptake (Muscle tissue)	Drug uptake (Brain)	Drug uptake (Liver [8])	Drug uptake (Blood)	Drug uptake (Kidney [9])	Drug uptake (Mus musculus [10])	Drug uptake (Spleen)	Activity (Integrin alpha-V/beta-3 [11])	Drug uptake (Heart)	Drug uptake (Mus musculus [12])	Drug uptake (Pancreas)
Active	Active	CC1(C)C(/C=C/C=C/C=C/C=C2/N(CCC(=O)O)c3ccc4ccccc4c3C2(C)C)=[N+](CCC(=O)O)c2ccc3ccccc3c21																		
Active	Active	CC1(C)C(/C=C/C=C/C=C/C=C2/N(CCC(=O)NCCCC[C@@H]3NC(=O)[C@@H](Cc4ccccc4)NC(=O)[C@H](CC(=O)O)NC(=O)CNC(=O)[C@H](CCCNC(=N)N)NC3=O)c3ccc4ccccc4c3C2(C)C)=[N+](CCC(=O)O)c2ccc3ccccc3c21.[Br-]				[…]	[…]	Active	Active					Active			Active			

SMILES	Activity (Integrin alpha-V/beta-3 [1])	Activity (Integrin alpha-V/beta-3 [2])	Drug uptake (Mus musculus [3])	Drug uptake (Kidney [4])	Drug uptake (Zone of skin)	pIC50 (Integrin alpha-V/beta-3 [5])	pKi (Integrin alpha-V/beta-3 [5])	Activity (Integrin alpha-V/beta-3 [6])	Drug uptake (Liver [7])	Drug uptake (Muscle tissue)	Drug uptake (Brain)	Drug uptake (Liver [8])	Drug uptake (Blood)	Drug uptake (Kidney [9])	Drug uptake (Mus musculus [10])	Drug uptake (Spleen)	Activity (Integrin alpha-V/beta-3 [11])	Drug uptake (Heart)	Drug uptake (Mus musculus [12])	Drug uptake (Pancreas)
CC1(C)C(/C=C/C=C/C=C/C=C2/N(CCC(=O)NCCCC[C@@H]3NC(=O)[C@@H](Cc4ccccc4)NC(=O)[C@H](CC(=O)O)NC(=O)CNC(=O)[C@H](CCCNC(=N)N)NC3=O)c3ccc4ccccc4c3C2(C)C)=[N+](CCC(=O)NCCCC[C@@H]2NC(=O)[C@@H](Cc3ccccc3)NC(=O)[C@H](CC(=O)O)NC(=O)CNC(=O)[C@H](CCCNC(=N)N)NC2=O)c2ccc3ccccc3c21.[Br-]	Active	Active	Active	Active	Active	9.55	10.37	Active	Active	Active	Active	Active	Active	Active	Active	Active	Active	Active	Active	Active
